Experimental data: paper PMC10670441 (ACS chemical neuroscience, 2023)

Assays:
[1] = molecular target: human dopamine transporter (hDAT) (Homo sapiens, UniProt Q01959); experiment: Inhibition of APP+ uptake in hDAT-expressing HEK293 cells; assay type: cell-based; conditions: for DAT Selectivity: SERT IC50 value ÷ DAT IC50 value; for IC50: hDAT, inhibition of APP+ (3 μM) uptake
Procedure, shortened: (§1)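 Flp-In T-REx HEK293 lines stably carrying hDAT or hSERT, DsRED-transfected, doxycycline-induced (1μg/mL) for three days. Under perfusion in pH 7.3 HEPES-glucose buffer: 10 s buffer, 40 s compound, 30 s APP⁺ (3 μM hDAT; 5 μM hSERT) plus compound. Imaging at ex 460/em 535/50 nm. End-point fluorescence averaged over 30–60 cells per well, one concentration per well, normalised to compound-free wells (≥4 wells/concentration). Dose-response inhibition fit gives IC50.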

[2] = molecular target: human serotonin transporter (hSERT) (Homo sapiens, UniProt P31645); experiment: Inhibition of APP+ uptake in hSERT-expressing HEK293 cells; assay type: cell-based; conditions: inhibition of APP+ (5 μM) uptake
Procedure, shortened: as §1

DAT [3] = conditions: cited from earlier work; for EC50: DAT releasing agent
DAT [4] = conditions: binding at DAT; cited from earlier work

Chain of human dopamine transporter (hDAT) (Q01959 whole entry, the tested form may be a part): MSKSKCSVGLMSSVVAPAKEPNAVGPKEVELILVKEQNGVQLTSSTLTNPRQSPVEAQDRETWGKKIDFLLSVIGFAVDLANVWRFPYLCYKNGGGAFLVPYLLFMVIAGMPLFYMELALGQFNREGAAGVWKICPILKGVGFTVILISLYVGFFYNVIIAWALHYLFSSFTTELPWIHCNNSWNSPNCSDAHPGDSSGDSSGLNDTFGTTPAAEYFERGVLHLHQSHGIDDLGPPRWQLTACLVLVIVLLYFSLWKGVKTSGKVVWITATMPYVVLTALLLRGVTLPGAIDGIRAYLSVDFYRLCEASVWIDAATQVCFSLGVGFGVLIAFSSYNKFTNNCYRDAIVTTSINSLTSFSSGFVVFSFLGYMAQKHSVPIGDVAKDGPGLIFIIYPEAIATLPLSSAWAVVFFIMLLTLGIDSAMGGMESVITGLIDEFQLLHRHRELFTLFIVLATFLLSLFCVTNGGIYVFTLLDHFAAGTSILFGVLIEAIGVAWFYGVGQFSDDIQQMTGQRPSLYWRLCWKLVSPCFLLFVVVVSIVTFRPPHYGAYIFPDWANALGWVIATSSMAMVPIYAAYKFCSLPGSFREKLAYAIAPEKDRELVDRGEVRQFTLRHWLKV
Chain of human serotonin transporter (hSERT) (P31645 whole entry): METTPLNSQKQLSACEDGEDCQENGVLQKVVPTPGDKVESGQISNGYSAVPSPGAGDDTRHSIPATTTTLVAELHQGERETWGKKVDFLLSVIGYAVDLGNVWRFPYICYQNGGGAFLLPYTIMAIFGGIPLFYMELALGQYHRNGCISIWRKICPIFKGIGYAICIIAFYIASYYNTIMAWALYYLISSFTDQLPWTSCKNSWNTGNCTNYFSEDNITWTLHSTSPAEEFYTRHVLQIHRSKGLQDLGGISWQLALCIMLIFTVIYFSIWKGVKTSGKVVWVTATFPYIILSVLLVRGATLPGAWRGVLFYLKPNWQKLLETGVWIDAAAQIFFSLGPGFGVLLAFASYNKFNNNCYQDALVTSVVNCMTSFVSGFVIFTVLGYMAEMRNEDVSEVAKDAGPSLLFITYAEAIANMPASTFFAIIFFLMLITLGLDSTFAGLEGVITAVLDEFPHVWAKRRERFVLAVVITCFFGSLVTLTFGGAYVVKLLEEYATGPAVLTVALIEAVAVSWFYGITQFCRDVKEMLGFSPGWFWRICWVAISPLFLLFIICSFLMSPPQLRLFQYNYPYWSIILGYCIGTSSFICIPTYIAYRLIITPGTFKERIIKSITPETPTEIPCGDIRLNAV

Compound	DAT Selectivity [1] [fold]	IC50 [1] [nM]	IC50 [2] [µM]	other results
CCCCC(C(=O)c1ccc(Br)cc1)N1CCCC1.Cl (stereo not drawn) [4-Br α-PHP (8), 1-(4-Bromophenyl)-2-(pyrrolidin-1-yl)hexanone Hydrochloride]	28	127	3.61	
CNC(C)C(=O)c1ccc(C(F)(F)F)cc1 (centres unmarked) [4-CF3 10, 4-CF3 methcathinone]				EC50 (DAT [3]): 2710 nM
CCCC(C(=O)c1ccc(C(F)(F)F)cc1)N1CCCC1 (centres unmarked) [4-CF3 analogue of 2]				fold lower affinity at DAT than 2 (DAT [4]): > 300 fold
CCCCC(C(=O)c1ccc(C(F)(F)F)cc1)N1CCCC1.Cl (stereo not drawn) [4-CF3 α-PHP (9), 1-(4-Trifluoromethylphenyl)-2-pyrrolidin-1-yl)hexanone Hydrochloride]		7500	5.79	
CCCCC(C(=O)c1ccc(C(F)(F)F)cc1)N1CCCC1.Cl (stereo not drawn) [4-CF3 α-PHP (9)]	0.8			
CCCCC(C(=O)c1ccc(CC)cc1)N1CCCC1.Cl (stereo not drawn) [4-CH2CH3 α-PHP (6), 1-(4-Ethylphenyl)-2-(pyrrolidin-1-yl)hexanone Hydrochloride]	40	247	9.83	
CCCCC(C(=O)c1ccc(C)cc1)N1CCCC1.Cl (stereo not drawn) [4-CH3 α-PHP (4), 1-(4-Methylphenyl)-2-pyrrolidin-1-yl)hexanone Hydrochloride]		124	10.2	
CCCCC(C(=O)c1ccc(C)cc1)N1CCCC1.Cl (stereo not drawn) [4-CH3 α-PHP (4)]	83			
CCCCC(C(=O)c1ccc(Cl)cc1)N1CCCC1.Cl (stereo not drawn) [4-Cl α-PHP (7), 1-(4-Chlorophenyl)-2-(pyrrolidin-1-yl)hexanone Hydrochloride]	55	184	10.1	
CNC(C)C(=O)c1ccc(OC)cc1 (centres unmarked) [4-OCH3 10]				fold lower potency as a releasing agent than its parent, 10 (DAT [3]; DAT release): 40 fold; SERT versus DAT selectivity (DAT [3]; releasing agent): 4 fold
CCCCC(C(=O)c1ccc(OC)cc1)N1CCCC1.Cl (stereo not drawn) [4-OCH3 α-PHP (5), 1-(4-Methoxyphenyl)-2-(pyrrolidin-1-yl)hexanone Hydrochloride]	200	75	15.2	
CNC(C)C(=O)c1ccccc1 (centres unmarked) [Compound 10, methcathinone]				EC50 (DAT [3]): 13.5 nM
CCCCC(C(=O)c1ccccc1)N1CCCC1 (stereo not drawn) [α-PHP (1), 1-phenyl-2-(pyrrolidin-1-yl)hexanone]	>300	97	> 30	
